Measurements collected from several papers.
Protocols differ between the studies behind these lines.
Organism: Escherichia coli
Observed: microbial killing

| Structure (SMILES) | technique | cells | strain | time | MBC |
| --- | --- | --- | --- | --- | --- |
| N#CC(=Cc1ccccc1O)C1=NC(=O)C(=Cc2cn(-c3ccccc3)nc2-c2ccccc2)S1 | broth dilution | – | – | – | 0.5 µg/mL |
| O=c1[nH]cc(F)c(=O)[nH]1 | broth dilution | – | – | 48 h | > 32 µg/mL |
| O=C(O)c1cn(C2CC2)c2cc(N3CCNCC3)c(F)cc2c1=O | broth dilution | – | – | – | 0.25 µg/mL |
| COc1c(C)c(OC)c(C(=O)/C=C/c2ccccc2)c(OC)c1C | broth dilution | – | ATCC25922 | – | > 5000 µg/mL |
| CCn1cc(C(=O)O)c(=O)c2cc(F)c(N3CCNCC3)cc21 | broth dilution | ATCC 8739 | ATCC8739 | – | 1 µM |
| CO[C@H]1O[C@H](COC(c2ccccc2)(c2ccccc2)c2ccccc2)[C@@H](OC(=O)c2ccc(C(C)(C)C)cc2)[C@H](OC(=O)c2ccc(C(C)(C)C)cc2)[C@H]1OC(=O)c1ccc(C(C)(C)C)cc1 | broth dilution | – | – | – | 16 µg/mL |
| COc1c(C)c(OC(=O)c2ccccc2)c(C)c(O)c1C(=O)/C=C/c1ccccc1 | broth dilution | – | ATCC25922 | – | > 5000 µg/mL |
| CN[C@H](CC(C)C)C(=O)N[C@H]1C(=O)N[C@@H](CC(N)=O)C(=O)N[C@H]2C(=O)N[C@H]3C(=O)N[C@H](C(=O)N[C@H](C(=O)O)c4cc(O)cc(O)c4-c4cc3ccc4O)[C@H](O)c3ccc(c(Cl)c3)Oc3cc2cc(c3O[C@@H]2O[C@H](CO)[C@@H](O)[C@H](O)[C@H]2O[C@H]2C[C@](C)(N)[C@H](O)[C@H](C)O2)Oc2ccc(cc2Cl)[C@H]1O | broth dilution | ATCC 8739 | ATCC8739 | – | > 128 µM |
| N#CC(=Cc1cn(-c2ccccc2)nc1-c1ccccc1)C1=NC(=O)CS1 | broth dilution | – | – | – | 0.25 µg/mL |
| CNC1=C([N+](=O)[O-])C2(C(=O)Nc3ccccc32)C2=C(O1)C(=O)c1ccccc1C2=O (stereo not drawn) | – | – | ATCC25922 | – | ≤ 500 µg/mL |
| COc1cc(Cc2cnc(N)nc2N)cc(OC)c1OC | broth dilution | – | – | 48 h | > 32 µg/mL |
| COc1c(C)c(OC(=O)c2ccc(C)cc2)c(C)c(O)c1C(=O)/C=C/c1ccccc1 | broth dilution | – | ATCC25922 | – | > 5000 µg/mL |
